# Published values from different studies.
# Lines come from different studies, so protocols differ.
# Target: NUAK family SNF1-like kinase 2 (NUAK2, Homo sapiens, UniProt Q9H093)
# Sequence (Q9H093 1-628, as in one of the studies): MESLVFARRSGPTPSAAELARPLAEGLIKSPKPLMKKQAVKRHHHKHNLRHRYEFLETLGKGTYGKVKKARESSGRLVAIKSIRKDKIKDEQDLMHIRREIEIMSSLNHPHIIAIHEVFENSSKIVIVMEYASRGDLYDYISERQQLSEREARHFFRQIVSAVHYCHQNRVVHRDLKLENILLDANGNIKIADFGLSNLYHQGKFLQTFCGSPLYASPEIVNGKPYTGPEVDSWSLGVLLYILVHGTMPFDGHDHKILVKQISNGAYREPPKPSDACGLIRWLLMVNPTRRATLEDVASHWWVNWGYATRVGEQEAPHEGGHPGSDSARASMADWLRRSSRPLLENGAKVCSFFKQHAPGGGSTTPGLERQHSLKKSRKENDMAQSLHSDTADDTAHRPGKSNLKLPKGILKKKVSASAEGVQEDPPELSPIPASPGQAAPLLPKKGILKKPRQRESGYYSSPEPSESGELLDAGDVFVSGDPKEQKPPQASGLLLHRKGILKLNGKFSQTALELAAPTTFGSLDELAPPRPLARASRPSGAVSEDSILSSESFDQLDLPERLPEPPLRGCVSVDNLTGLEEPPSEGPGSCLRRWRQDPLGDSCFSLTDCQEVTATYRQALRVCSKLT
SMILES,observed,action,technique,concentration,endpoint,value
N#CCCc1ccc2c(c1)-c1[nH]c3ccc([N+](=O)[O-])cc3c1CC(=O)N2,cell-free assay,,,0.5 µM,remaining signal,67.6%
COc1ccc2c(O[C@@H]3C[C@H]4C(=O)N[C@]5(C(=O)O)CC5/C=C\CCCCC[C@H](NC(=O)OC5CCCC5)C(=O)N4C3)cc(-c3csc(NC(=O)C(C)C)n3)nc2c1C (some centres unmarked),cell-free assay,,competition with immobilised ligand,1 µM,remaining binding,91%
O=C(Nc1cnn(-c2csc(C(=O)NC3COC3)c2)c1)Nc1c(F)cccc1Cl,enzyme activity,inhibitor,,5 µM,remaining activity,97.8%
Nc1ncnc2occ(-c3ccc(NC(=O)Nc4cc(C(F)(F)F)ccc4F)cc3)c12,cell-free assay,inhibitor,,20 µM,remaining signal,30%
CC(C)(C)c1nc2c(s1)c1nc(N)ncc1c1ccc(NS(=O)(=O)c3c(F)cccc3F)c(F)c12,enzyme activity,inhibitor,radiometric,1 µM,remaining activity,81%
C#Cc1cccc(Nc2ncnc3cc(OCCOC)c(OCCOC)cc23)c1,cell-free assay,,,0.5 µM,remaining signal,95.3%
CN(c1ccnc(CNc2nc(Nc3ccc4c(c3)CC(=O)N4)ncc2C(F)(F)F)n1)S(C)(=O)=O,cell-free assay,,competition with immobilised ligand,1 µM,remaining binding,7.6%
CC(C)(C)c1nc(-c2cccc(NS(=O)(=O)c3c(F)cccc3F)c2F)c(-c2ccnc(N)n2)s1,enzyme activity,inhibitor,radiometric,1 µM,remaining activity,90%
O=C(O)c1cc(-c2ccc(C3CCNCC3)cc2)c2ccc(-c3ccc(C(F)(F)F)cc3)cc2c1,cell-free assay,,competition with immobilised ligand,1 µM,remaining binding,100%
COc1cc(Cl)c(C(=O)N[C@@H](CN[C@H]2CC[C@@H](N)CC2)Cc2ccc(C#N)cc2)cc1-c1ccc(CN[C@H](C)c2ccc(C)cc2)o1,enzyme activity,inhibitor,,1 µM,remaining activity,93%
CC(C)(O)[C@H]1CC[C@H](Nc2ccc3ncc(-c4cccc(C(F)(F)F)c4)n3n2)CC1,enzyme activity,inhibitor,,1 µM,remaining activity,84.9%
CC/C(=N\NC(=O)NCc1cccc(O)c1)c1ccc(O)c(C)c1O,enzyme activity,inhibitor,,0.1 µM,inhibition,12.5%
Cc1ccc(C(=O)Nc2ccc(CN3CCN(C)CC3)c(C(F)(F)F)c2)cc1C#Cc1cnc2cccnn12,enzyme activity,inhibitor,,23.5 nM,remaining activity,84%
O=C1Nc2ccc(Cl)cc2C1=Cc1cc(Cl)c(O)c(Cl)c1,cell-free assay,,,0.5 µM,remaining signal,78.7%
CN1CC(Oc2cnc(C#N)cc2-c2ccn3nc(NC(=O)C4CC4)cc3c2)C1,enzyme activity,inhibitor,,1 µM,inhibition,-8%
COc1cc(-c2cn(C3CCc4c(F)cccc4N(CC(F)(F)F)C3=O)nn2)ccc1-n1cnc(C)c1 (centres unmarked),cell-free assay,,competition with immobilised ligand,1 µM,remaining binding,100%
O=C(Nc1cnn(-c2csc(C(=O)NC3COC3)c2)c1)Nc1ccccc1Cl,enzyme activity,inhibitor,,5 µM,remaining activity,99.8%
